The record followed here is ChEMBL document CHEMBL1137792, “The immobilization of gossypol derivative on N-polyvinylpyrrolidone increases its water solubility and modifies membrane-active properties” (J Med Chem, 2009).

Structures are written as SMILES.

A short description of data set [1]: Toxicity in Wistar rat erythrocytes assessed as induction of hemolysis at 50 uM. The note with it: read-out: Activity. Format: cell-based, Erythrocyte. An outline of the steps:
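Freshly isolated, washed rat erythrocytes as 2% suspension in 140 mM NaCl, 10 mM Tris-citrate, 1 mM EDTA, pH 7.5, incubated 30 min at 37 °C with compound (20-100 μM range); spun at 1000g, supernatant OD540 read against water-lysed cells as 100%. Mean ± SEM, n=9.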

Data set [2] is described as follows: Toxicity in human erythrocytes assessed as reduction of membrane fluidity by fluorescent anisotropy. Format: cell-based. The note with it: erythrocyte. An outline of the steps: (§1)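 Human erythrocyte ghosts (hypotonic Tris-HCl/EDTA lysis) diluted in PBS pH 7.4, 2 min at 37 °C with compound (0.05-0.75 μM final), then DPH 1 μM final, 15 min dark at room temperature; steady-state anisotropy, excitation 348/emission 426 nm; ratio to no-compound control (Ai/A0). Mean ± SEM, n=8.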

A short description of data set [3]: Effect on nonenergized Wistar rat liver mitochondrial membrane permeability assessed as increase in permeability to Ba2+ ion at 20 uM. Format: ADME, mitochondria, Mitochondria. An outline of the steps:
(§2)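 Passive swelling of nonenergized rat liver mitochondria (1.0 mg/mL protein) in iso-osmotic nitrate media, Tris-HNO3 pH 7.4, rotenone 0.33 μg/mL, 25 °C, stirred: KNO3 120 mM; Mg2+ and Ba2+ 80 mM; Ca2+ 40 mM with 120 mM sucrose. Absorbance decrease at 520 nm followed; swelling rates normalised to the K+ rate set as 1. Five recordings.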

Data set [4] in a line: Effect on nonenergized Wistar rat liver mitochondrial membrane permeability assessed as increase in permeability to potassium ion at 20 uM. In kind it is ADME, mitochondria, Mitochondria. An outline of the steps:
as §2

Data set [5] in a line: Effect on nonenergized Wistar rat liver mitochondrial membrane permeability assessed as increase in permeability to Ca2+ ion at 20 uM. Format: ADME, mitochondria, Mitochondria. An outline of the steps:
as §2

Data set [6] in a line: Drug binding to Wistar rat liver mitochondrial membrane assessed as [14C] labeled megosin after 5 mins. The note with it: in vitro. Format: ADME, tissue-based. In outline: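 Mitochondria (10 mg protein/mL) incubated with 14C-labeled compound (10 nmol/mg protein, 9.45 mCi/mmol) plus 50-fold unlabeled (500 nmol/mg) at 22 °C with stirring; vacuum filtration through nitrocellulose, two water rinses, filters dried 24 h and counted by liquid scintillation; bound label expressed as cpm and % of total radioactivity. Mean ± SEM, n=12.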

Data set [7] can be described thus: Toxicity in human erythrocytes assessed as reduction of membrane fluidity at 0.4 uM by fluorescent anisotropy relative to untreated control. Format: cell-based. As to conditions: erythrocyte; call rule not given here. An outline of the steps: as §1
Data set [8] can be described thus: Effect on nonenergized Wistar rat liver mitochondrial membrane permeability assessed as increase in permeability to Mg2+ ion at 20 uM. In kind it is ADME, mitochondria, Mitochondria. In outline:
as §2

A short description of data set [9]: Decrease in Wistar rat liver mitochondrial membrane fluidity assessed as rotational correlation times of spin probe at 0.15 uM by ESR. In kind it is ADME, mitochondria, Mitochondria. An outline of the steps:
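ESR of rat liver mitochondria (1 mg/mL protein) in 145 mM KCl, 10 mM Tris-HCl pH 7.4 with nitroxide spin probe added in ethanol to 10^-6 M final; 2 min incubation with compound (range 0.025-0.3 μM) before spectra; rotational correlation time τc derived. Mean ± SEM, n=9, three independent experiments.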

Regarding `Cc1cc2c(c(O)c1-c1c(C)cc3c(c1O)/C(=C/NCCS(=O)(=O)[O-])C(=O)C(O)=C3C(C)C)/C(=C/NCCS(=O)(=O)[O-])C(=O)C(O)=C2C(C)C.[Na+].[Na+]` [MEGOSIN], the hemolysis at 50 µM in [1] came out at 68%. Also, the Activity entry in data set [2] was “Dose-dependent effect”; in [3], “Active”; in [4] it was “Active”; in data set [5], “Active”; in data set [8], “Active”; in data set [9], 32.1 ×10⁻¹⁰ s. For the same molecule, the Drug uptake in data set [6] came to 88.2%. Also, the “fold change (FC)” value in [7] turned out to be 1.83.
